# Most compounds without a hit are left out; they make up all but 5.1% or so of the library.
# STAT3 act-1 – IL-6 driven STAT3 reporter potentiators, primary screen, U3A cells, luciferase, luminescence, MLSCN library. IL-6 STAT3-luciferase reporter; 100% = signal with IL-6 EC80 alone. activation (% of control), % at 5.6 µM. 190,000 compounds, 0.91% hits. AID 871, 2007;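 active means activation above the screen-wide mean of compound activation plus 3 SD, cut at about 130% in these data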;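 further: 0% = background luminescence of wells with medium and substrate only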
#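 Test system: STAT3-luciferase reporter U3A cells; Detection: reporter luminescence signal; Times: 1 h compound pre-exposure, 6 h IL-6 stimulation, 37 °C; Benchmarks: IL-6-only high control; Also added: IL-6 stimulus at 33 ng/mL final.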
# STAT1 act-1 – STAT1 signaling activators, primary screen, cell-based, HTS, luciferase reporter; NIH 3T3 STAT1-luciferase reporter, IFN-gamma, luminescence; 100% = IFN-gamma alone, no compound; activation (% of control), % at 5.5 µM; 200,000 compounds, 2.6% hits;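 active means activation above the screen-wide mean activation plus 3 SD, cut at about 130% in these data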;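 further: raw ratio to IFN-gamma control signal so 100% means no change and 0% no light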
# STAT3 blocker – IL-6 driven STAT3 reporter inhibitors, primary screen, U3A cells, luciferase, luminescence, MLSCN library; 190,000 compounds, 0.89% hits; AID 862, 2007; inhibition, % at 5.5 µM; IL-6 STAT3-luciferase reporter; host cell line lacks STAT1;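 active means inhibition above the mean inhibition across all screened compounds plus 3 SD, cut at about 44% in these data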;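 further: 0% = DMSO only wells and 100% = 100 µM nifuroxazide control wells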
# NF-kB neuron act – activators of NF-kB expression in neurons, primary screen, cell-based, HTS; fold change at 12.5 µM; AID 1239, 2008; human neuronal cells, NF-kB reporter expression; stronger effect = higher value; 190,000 compounds, 1.6% hits; in the data active means fold change above about 3.3
# STAT1 inh – STAT1 signaling inhibitors, primary screen, cell-based, HTS, luciferase reporter. NIH 3T3 STAT1-luciferase reporter, IFN-gamma, luminescence. inhibition, % at 5.5 µM. 200,000 compounds, 0.35% hits. AID 920, 2007;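 active means inhibition above a set limit, the mean inhibition across all tested compounds plus 3 SD, cut at about 34% in these data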;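 further: 0% = IFN-gamma with DMSO and 100% = IFN-gamma with 300 µM nifuroxazide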
# APP 5'UTR act – activators of APP 5'UTR luciferase reporter, primary screen, SH-SY5Y cells. SH-SY5Y APP 5'UTR luciferase reporter, luminescence; zero percent = DMSO vehicle wells. activation, % at 2 µM. 190,000 compounds, 1% hits. AID 1276, 2008;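 active means activation above a set limit, based on mean plus 3 SD of controls, cut at about 140% in these data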
# STAT3 act-2 – STAT3 reporter potentiators, retest of hits, confirmation, U3A cells, luciferase, luminescence; shares compounds with STAT3 act-1; IL-6 potentiation; U3A cells lack STAT1; 100 means same as IL-6 alone; potentiation (% of control), % at 5.7 µM; 1,200 compounds, 64% hits; AID 1267, 2008;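 active means percent activation of the STAT3 luciferase reporter above a set limit taken from the earlier primary screen, cut at about 130% in these data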;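 further: 0% = background signal of medium plus substrate and 100% = median of IL-6 with DMSO wells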
# NFkB act STAT3ct – NF-kB reporter activators in human cells, counter-screen for STAT3 activator project; shares compounds with STAT3 act-1; 1,200 compounds, 11% hits; activation (% of control), % at 5.7 µM; AID 1309, 2008; NF-kappaB reporter activation; in the data active means activation above about 120%;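 further: reporter induced by TNF-alpha stimulation; 100% = median of stimulated DMSO wells and 0% = no signal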
# STAT1 act-2 – STAT1 reporter activators, IFN-gamma induced, counter-screen for STAT3 activator project, cell-based, NIH 3T3, luciferase luminescence; shares compounds with STAT3 act-1; NIH 3T3 STAT1-luciferase reporter; activation (% of control), % at 5.7 µM; AID 1318, 2008; 1,200 compounds, 13% hits;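 active means activation above the solvent-only control well mean plus 3 SD, set per screening run, cut at about 120% in these data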;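 further: 100% = IFN-gamma with DMSO median signal so 100% means no change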
# Numbers without * were called inactive; / = not tested or not shown.
SMILES,STAT3 act-1,STAT1 act-1,STAT3 blocker,NF-kB neuron act,STAT1 inh,APP 5'UTR act,STAT3 act-2,NFkB act STAT3ct,STAT1 act-2
C=CCN=c1scc(C)n1/N=C/c1ccc(O)c(O)c1,87,111,20,2,-12,8,/,/,/
COc1ccccc1C(=O)Nc1cc2cc(Br)ccc2oc1=O,137*,104,-44,1.2,-4,3,138*,114,134*
COc1cc(NC(=O)c2cc3ccccc3o2)c(OC)cc1Br,149*,100,-50,1.1,0,0,135*,101,102
O=C(CCc1nc(-c2ccc(Cl)cc2)no1)NCC1CCCO1 (stereo not drawn),108,102,-8,0.95,-5,16,/,/,/
Cc1sc2c(c1C)CN(C(C)(C)C)CN2C(=O)c1ccccc1,142*,114,-45,1.7,-15,28,128,115,120
Cn1c(C(=O)c2ccccc2[N+](=O)[O-])nc2ccccc21,145*,106,-49,0.99,-6,-6,142*,96,94
COc1ccc(NC(=O)C2CCCN(S(=O)(=O)c3cccc4nonc34)C2)c(OC)c1 (stereo not drawn),96,102,9,1.3,-2,-39,/,/,/
COc1ccc(-c2nnc3n2N=C(C)CS3)cc1,93,96,13,1.2,4,-4,/,/,/
N#Cc1cnc(Nc2nc3ccccc3o2)nc1-c1ccccc1,98,111,7,1.4,-10,5,/,/,/
Cc1ccc(C2=NNC(c3ccc(Cl)cc3)=Nc3ccccc32)o1,109,99,-11,0.87,1,/,/,/,/
COc1ccc(C2=NOC(C(=O)N3CCOCC3)C2)cc1OC (stereo not drawn),105,107,-2,1.1,-7,4,/,/,/
Cc1ccc(C)c2sc(N)nc12,89,94,15,1.2,5,10,/,/,/
O=C(N/N=C/C=C/c1ccccc1)c1n[nH]c2c1CCC2,103,117,-5,1.3,-18,-61,/,/,/
O=c1c2ccccc2oc2nc(-c3ccco3)n(-c3ccccc3)c(=O)c12,136*,110,-45,0.85,-11,93,135*,109,109
CC(C)c1nc2oc3ccccc3c(=O)c2c(=O)n1-c1ccccc1,159*,103,-73,1.7,-3,19,132,103,113
CCN(CC)S(=O)(=O)c1cc(NC(=O)C(C)N2CCc3ccccc32)ccc1C (stereo not drawn),142*,91,-41,0.97,8,-7,141*,107,105
Cc1cc(Nc2nc(Cl)c(Cl)cc2Cl)n(-c2ccccc2)n1,143*,98,-45,1.1,2,-16,123,109,106
Cc1nc(C)c(CC(=O)N2CCc3c([nH]c4ccccc34)C2c2ccccn2)s1 (stereo not drawn),96,93,10,/,6,9,/,/,/
O=C1C(C=NCc2ccncc2)=C(O)c2ccccc21,108,105,-4,1.1,-5,17,/,/,/
CN(C)S(=O)(=O)N1CCc2ccccc21,146*,100,-54,1.1,-2,-10,133,102,101
Cc1cc(NC(=O)C2C3C(=O)N(c4cccnc4)C(C(=O)NC(C)(C)C)C34C=CC2(C)O4)no1 (stereo not drawn),100,111,2,1.2,-14,-6,/,/,/
O=C(Nc1ccccc1O)c1nc(Cl)ccc1Cl,156*,91,-58,1,9,41,171*,106,98
Cc1onc(-c2ccccc2Cl)c1C(=O)Nc1nc2c(s1)CCCC2,109,127,-5,0.73,-30,43,/,/,/
COc1ccc(OC)c(Nc2nc3nonc3nc2N2CCCCC2)c1,163*,96,-72,1.1,4,-9,99,112,113
O=C(O)CNS(=O)(=O)c1cc(Cl)c(Cl)cc1Cl,103,104,0,1.2,-4,-9,/,/,/
SMILES,STAT3 act-1,STAT1 act-1,STAT3 blocker,NF-kB neuron act,STAT1 inh,APP 5'UTR act,STAT3 act-2,NFkB act STAT3ct,STAT1 act-2
O=C(CSCCO)Nc1ccc([N+](=O)[O-])cc1,108,92,-1,1.2,8,-6,/,/,/
Cc1ccccc1-c1ccc(Nc2ccc(N3CCOCC3)cc2)nn1,91,110,16,1,-11,5,/,/,/
CCCC(C)NC(=O)COC(=O)c1ccc(Cl)c(S(N)(=O)=O)c1 (stereo not drawn),104,100,-4,0.99,0,-6,/,/,/
c1ccc(-c2ccccc2OCCOCCN2CCc3ccccc3C2)cc1,138*,79,-29,0.99,21,12,127,107,89
O=S(=O)(c1ccccc1)N1CCN(c2cc(-c3ccccc3)nc3ncnn23)CC1,93,72,16,0.6,32,-4,/,/,/
Cc1[nH]n(-c2ccccc2)c(=O)c1C(c1ccc(O)c([N+](=O)[O-])c1)c1c(C)[nH]n(-c2ccccc2)c1=O,112,111,-8,/,-12,7,/,/,/
c1ccc(-c2cc(N3CCCCC3)ncn2)cc1,108,117,-6,1.7,-18,45,/,/,/
CCOC(=O)Cn1c(=O)c(-c2ccccc2NCc2ccccc2)nc2ccccc21,136*,98,-39,/,2,9,127,98,95
N/C(=N\OC(=O)c1cc(Br)ccc1Cl)c1cccnc1,138*,115,-40,2,-20,36,132,113,113
COc1ccc(Br)cc1C(=O)Nc1cccc(C)c1,157*,98,-67,1.1,2,15,139*,107,95
COc1cc(C(c2sc3nc(C)nn3c2O)N2CC(C)CC(C)C2)cc(OC)c1OC (stereo not drawn),112,105,-9,0.87,-6,-11,/,/,/
N#CC1=C2N=C(N)c3ccccc3N2C2=C(C(=O)CCC2)C1c1ccc(Cl)cc1 (stereo not drawn),183*,93,-96,0.45,8,-8,149*,97,97
Clc1nnc(N/N=C/c2ccccc2)c2ccccc12,159*,122,-60,2.5,-24,95,163*,124*,163*

# High-throughput results as filed in PubChem.
